# Screens as filed in PubChem.
# A selection: hits, their analogues and other compounds. The true share with any hit is near 4.5%.
# CHO parental Ca: signal in parental CHO cells, OX1R antagonist counter-screen; parental CHO-K1, ATP-induced calcium, Fluo-8 fluorescence; inhibition, % at 5.6 µM; 330,000 tested, 0.63% active; AID 463079;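 active means inhibition above that plate's mean sample inhibition plus 3 SD, cut at about 26% in these data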;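 further: 0% = ATP-challenged DMSO wells and 100% = DMSO wells without ATP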
#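 Material – parental CHO cells · Reagent – ATP stimulus · Compound – single nominal dose of 5.6 µM per compound · Detection – Fluo-8 fluorescence · Read-out basis – percent inhibition of calcium signal · Controls – ATP-challenged DMSO wells low, unchallenged DMSO wells high · Repeats – no replicates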
# GPR7 antag: blocks human GPR7 receptor signaling | P48145 | 290,000 tested, 1.1% active | inhibition, % at 4.4 µM | GPR7-expressing cells, fluorescence antagonist assay; in the data active means inhibition above about 16%, passing the limit was not always enough;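 further: cells stimulated with the agonist NPW; 0% = agonist with vehicle and 100% = vehicle without agonist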
# TAAR1 antag: human TAAR1 antagonism | Q96RJ0 | CHO RD-HGA16 TAAR1, Fluo-8 calcium fluorescence, antagonist | inhibition, % at 3 µM | 360,000 tested, 1.5% active;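 active means inhibition above a per-plate cutoff, the mean inhibition of test compounds on that plate plus 3 SD, cut at about 49% in these data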;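 further: 0% = DMSO plus EC80 beta-PEA response and 100% = DMSO alone without agonist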
# Target sequence (Q96RJ0 whole entry, looked up): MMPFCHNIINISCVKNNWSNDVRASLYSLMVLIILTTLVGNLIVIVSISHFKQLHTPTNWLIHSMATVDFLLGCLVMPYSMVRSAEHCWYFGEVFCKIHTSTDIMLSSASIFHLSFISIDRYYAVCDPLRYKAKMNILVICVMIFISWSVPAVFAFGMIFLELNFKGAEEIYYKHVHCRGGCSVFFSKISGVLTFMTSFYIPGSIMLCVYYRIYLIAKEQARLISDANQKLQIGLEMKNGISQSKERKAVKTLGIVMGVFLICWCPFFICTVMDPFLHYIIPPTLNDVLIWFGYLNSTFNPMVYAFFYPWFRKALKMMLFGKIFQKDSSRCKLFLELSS
#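 test system = CHO RD-HGA16 cells bearing hTAAR1 | replication = singlicate | controls = DMSO-only wells and EC80 β-PEA-stimulated wells | reagent = EC80 β-phenethylamine stimulus | read-out basis = percent inhibition of PEA-evoked calcium signal, max/basal emission ratio | schedule = seeding 17-24 h prior, 75-min 37 °C, 30-min RT dye loading | signal = kinetic Fluo-8 calcium fluorescence measurement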
# OX1R antag-1: antagonists of human orexin 1 receptor (OX1R); AID 485270; inhibition, % at 6.6 µM; 330,000 tested, 1.8% active; OX1R-expressing cells, FRET antagonist read-out; O43613; in the data active means inhibition mostly above about 38%, no sharp cut-off; inactive means mostly below about 40%;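 further: 0% = agonist challenge alone and 100% = reference antagonist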
# Target sequence (O43613 whole entry, looked up): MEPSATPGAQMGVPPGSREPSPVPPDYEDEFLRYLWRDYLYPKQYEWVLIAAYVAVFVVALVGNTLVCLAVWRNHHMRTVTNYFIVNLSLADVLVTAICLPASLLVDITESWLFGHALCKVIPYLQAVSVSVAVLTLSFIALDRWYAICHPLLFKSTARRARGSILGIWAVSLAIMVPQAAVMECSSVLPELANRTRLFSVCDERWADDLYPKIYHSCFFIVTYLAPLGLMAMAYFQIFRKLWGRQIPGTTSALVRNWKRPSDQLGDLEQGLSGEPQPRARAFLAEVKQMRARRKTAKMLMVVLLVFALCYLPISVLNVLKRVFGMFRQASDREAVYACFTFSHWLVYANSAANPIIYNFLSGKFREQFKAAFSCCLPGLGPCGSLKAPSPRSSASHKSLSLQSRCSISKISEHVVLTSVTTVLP
# TAAR1 agonist: human TAAR1 agonism. 360,000 tested, 0.99% active. CHO RD-HGA16 TAAR1, Fluo-8 calcium fluorescence; vehicle wells 0%, saturating PEA agonist 100%. activation, % at 3 µM. AID 624467;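 active means activation above the mean activation of all test compounds in the run plus 3 SD, cut at about 38% in these data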
#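 Test system: RD-HGA16 (CHO) cells co-expressing Gα16 and hTAAR1; dosing: one-point dosing at 3 µM (nominal); timing: 17-24 h seeding, 75 min 37 °C dye, 30 min RT; signal: kinetic Fluo-8 calcium fluorescence; read-out basis: % activation relative to PEA EC100 response; controls: DMSO and PEA EC100; replicates: n 1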
# OX1R antag-2: blocks the human orexin 1 receptor; 330,000 tested, 0.43% active; O43613; AID 434989; inhibition, % at 5 µM; CHO/OX1R cells, Fluo-8 calcium fluorescence, orexin A;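 active means inhibition above its plate's threshold, mean inhibition of all tested compounds on the plate plus 3 SD, cut at about 37% in these data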;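 further: 0% = orexin A challenge wells and 100% = SB-334867-A antagonist wells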
# TAAR1 nonsel count: counter-screen for TAAR1 antagonists: nonselective antagonists | shares compounds with TAAR1 antag | counterscreen cell line, calcium fluorescence, antagonist mode | inhibition, % at 3 µM | 2,400 tested, 77% active | AID 651780; in the data active means inhibition above about 22%;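 further: CHO-Ga16 host cells stimulated with ATP at an EC80 level; 0% = agonist EC80 plus vehicle and 100% = vehicle without agonist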
# TAAR1 antag conf: human TAAR1 antagonism, confirmed | shares compounds with TAAR1 antag | inhibition, % at 3 µM | 2,400 tested, 40% active | TAAR1-expressing cells, fluorescence antagonist read-out | AID 651785; in the data active means inhibition above about 49%;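 further: CHO-Ga16 host cells challenged with agonist PEA near its EC80; 0% = agonist at EC80 plus vehicle and 100% = vehicle with no agonist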
# Ga16 ag counter: nonselective Ga16 agonism, counter-screen. shares compounds with TAAR1 antag. Ga16-expressing cells, calcium fluorescence, agonist counterscreen. activation, % at 3 µM. 2,400 tested, 18% active. AID 651953; in the data active means activation above about 12%;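 further: 0% = vehicle wells and 100% = saturating stimulus response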
# TAAR1 ag counter: activates human TAAR1 in antagonist counter-screen; shares compounds with TAAR1 antag; hTAAR1 cell line, fluorescence activation, agonist mode; activation, % at 3 µM; 2,400 tested, 2% active; in the data active means activation above about 37%;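 further: CHO cells stably expressing TAAR1 with calcium dye readout; 0% = DMSO vehicle and 100% = full agonist response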
# The depositor's hits bear a star; . = not tested or not shown.
SMILES,CHO parental Ca,GPR7 antag,TAAR1 antag,OX1R antag-1,TAAR1 agonist,OX1R antag-2,TAAR1 nonsel count,TAAR1 antag conf,Ga16 ag counter,TAAR1 ag counter
O=[N+]([O-])c1ccc(C2NS(=O)(=O)N=C3CCCCCN32)cc1 (stereo not drawn),-5.6,-12.9,-26.6,5.2,2.8,-14.7,.,.,.,.
C[C@H](NC(=O)c1nc[nH]c1C(=O)NCc1ccc(CNC(=O)OC(C)(C)C)cc1)c1ccccc1,-11.6,.,68.0*,2.1,35.8,-12.0,38.2*,41.9,10.5,17.0
CC(=O)Oc1ccc(C(=O)Nc2cc(NC(=O)c3ccc(OC(C)=O)cc3)cc(C(=O)NC(C)(C)C)c2)cc1,15.1,-6.0,67.0*,4.1,5.3,8.5,32.3*,42.5,4.8,6.0
Cc1ccc(-c2nc(Nc3ccc(N4CCOCC4)cc3)c3ccccc3n2)cc1,-6.1,-4.2,4.5,18.6,1.2,-28.5,.,.,.,.
CCO[C@@H]1OC(C(=O)Nc2ccccc2)=C[C@H](c2ccc3c(c2)OCO3)[C@H]1CCCO,-3.4,-21.6,49.3*,15.2,19.4,-24.9,19.0,24.6,6.3,6.7
CCc1ccccc1NC(=S)N1CCNC(=O)C1CC(=O)OC (stereo not drawn),-4.2,-8.2,-1.5,4.7,6.2,-18.8,.,.,.,.
Cc1ccc2nc(-c3ccccc3)cc(C(=O)N3CCN(c4ccccc4O)CC3)c2c1,-16.2,.,66.0*,3.4,12.0,-14.5,33.3*,50.7*,7.6,8.2
Cc1cc(C)cc(NC(=O)COC(=O)COc2ccc(N(C)S(=O)(=O)c3cccs3)cc2)c1,17.8,.,-22.0,15.3,0.9,12.8,.,.,.,.
C[C@H]1CN(C(=O)OC(C)(C)C)CCN1c1ccc(Br)c(C#N)c1,.,.,51.8*,.,-0.4,.,37.9*,45.3,11.3,13.5
CC(C(=O)Nc1nc(-c2ccc(F)cc2)cs1)N1C(=O)C2CC=CCC2C1=O (stereo not drawn),5.5,.,78.0*,27.2,19.4,3.7,40.3*,65.1*,12.4*,11.8
O=C(CSc1ccccc1C(=O)NCc1ccccc1)NC1CCCCCCC1,-26.9,0.3,54.5*,3.9,12.5,-20.3,18.0,30.9,6.1,2.5
COc1ccc(NC(=O)Cc2csc(NC(=O)Nc3ccccc3OC)n2)c(OC)c1,-10.8,.,69.5*,4.6,14.7,-25.5,16.9,37.9,9.3,9.9
Cn1c(SCC(=O)NC2CCCC2)nnc1-c1ccccn1,-4.9,1.9,-4.5,9.4,0.1,-1.6,.,.,.,.
CC1(C(=O)NS(=O)(=O)c2ccc(Cl)cc2)CCN1C(=O)Cc1ccsc1 (stereo not drawn),.,.,-1.1,.,2.7,.,.,.,.,.
COc1cc(C(=O)OCCc2cc3ccccc3c(=O)o2)cc(OC)c1OC,-23.1,.,64.9*,13.9,8.7,7.0,26.9*,39.1,8.3,4.7
COc1ccccc1N(C)S(=O)(=O)c1ccc(C(=O)OC(C)C(=O)NCc2ccc3c(c2)OCO3)cc1 (stereo not drawn),-3.5,-1.3,55.8*,6.2,21.1,-7.4,35.6*,55.9*,11.7*,12.4
C=CCn1c(SCc2ccc(Br)cc2F)nc2cc(C(=O)O)ccc2c1=O,-13.2,-0.5,3.9,30.3,-1.1,-12.2,.,.,.,.
Cc1cc(/C=C2\SC(=S)N(C)C2=O)c(C)n1-c1ccc(O)cc1,9.4,-4.6,-20.3,9.6,11.4,-1.3,.,.,.,.
CCCCn1nnnc1C(c1ccccc1OC(F)(F)F)N1CCN(C/C=C/c2ccccc2)CC1 (stereo not drawn),.,.,2.8,.,-0.8,.,.,.,.,.
O=C(/C=C(\Nc1cccc(F)c1)c1ccccc1)c1ccccc1,.,.,13.9,.,0.2,.,.,.,.,.
CCOc1ccc(CN2CCN(CC(O)Cn3c4ccccc4c4ccccc43)CC2)cc1 (stereo not drawn),23.9,14.2,-1.8,-1.7,2.1,25.4,.,.,.,.
COc1ccc(-n2cc(-c3ccccc3)c3c(N4CCOCC4)ncnc32)cc1,-2.5,-25.1,68.6*,19.1,4.8,-31.3,24.1*,47.4,7.8,16.0
O=C(c1cc(-c2cccc3ccccc23)nc2ccccc12)N1CCN(CCO)CC1,-16.0,.,53.9*,7.0,16.4,-29.4,27.7*,43.5,8.7,9.9
CCOc1ccc(S(=O)(=O)Nc2cccc(C(=O)N3CCN(c4ccccn4)CC3)c2)cc1,.,.,52.5*,.,11.5,.,31.4*,49.1*,15.6*,15.2
Cc1ccc(-c2nc(NCc3cccnc3)c3ccccc3n2)cc1,-6.0,-3.8,-4.1,11.9,-2.3,-20.3,.,.,.,.
SMILES,CHO parental Ca,GPR7 antag,TAAR1 antag,OX1R antag-1,TAAR1 agonist,OX1R antag-2,TAAR1 nonsel count,TAAR1 antag conf,Ga16 ag counter,TAAR1 ag counter
COc1ccc(C(=O)Nc2cccc(/C=C/c3nc4ccccc4c(=O)[nH]3)c2)cc1,-13.2,-3.3,54.6*,24.4,12.9,-22.8,15.8,37.7,6.8,3.8
COc1ccc(C(CNC(=O)c2cccc(N(C)C)c2)N2CCCC2)cc1 (stereo not drawn),-14.7,-4.1,-6.7,11.6,-0.7,-26.2,.,.,.,.
O=[N+]([O-])c1cccnc1Oc1ccc(OCc2ccccc2)cc1,-10.6,0.6,15.6,11.1,2.1,-16.5,.,.,.,.
COc1ccc(N2C(=O)c3n[nH]c(C)c3C2c2ccccc2)cc1 (stereo not drawn),.,.,-15.7,.,-0.2,.,.,.,.,.
COc1ccc(CC(=O)Nc2nc(-c3ccc(F)c(F)c3)cs2)cc1,7.0,4.2,36.2,13.2,0.1,-23.1,.,.,.,.
O=C(CN1CCOCC1)Nc1ccc2c(c1)OCO2,-3.7,-3.6,-10.0,24.4,3.0,-10.6,.,.,.,.
COc1cc(C(=O)OCc2csc(CC(=O)Nc3cc(C)ccc3C)n2)ccc1OC(F)F,.,.,65.5*,.,8.6,.,41.8*,52.6*,8.4,4.6
Cn1c(CNC(=O)CCNC(=O)c2ccccc2F)cc(=O)n(C)c1=O,-14.8,-11.5,-18.9,7.2,5.3,-8.9,.,.,.,.
Cc1nc([N+](=O)[O-])c(Br)n1CC(=O)c1ccc(Cl)cc1,-7.6,-0.9,-19.7,40.2,6.0,-24.5,.,.,.,.
CSCC[C@@H](C(=O)NCCCCCCCCCCC(=O)N1CCN(C(=O)OC(C)(C)C)CC1)n1cc(CCO)nn1,-5.9,.,50.2*,13.8,20.3,-42.3,27.6*,42.5,9.2,10.4
COc1ccccc1NC(=O)Nc1nc(CC(=O)N2CCN(c3ccccc3F)CC2)cs1,-3.5,.,64.7*,9.1,15.4,-20.9,29.3*,48.4,10.0,10.8
